Key:
[1] = molecular target: Cannabinoid receptor 2 (Homo sapiens) (UniProt P34972); assay: Displacement of [3H]CP-55940 from human CB2 receptor expressed in CHO cells at 10 uM; format: cell-based
Procedure, shortened: (§1)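 Membranes (40 µg) from CHO cells stably expressing human CB1 or CB2, with 1 nM [3H]SR141716A (CB1) or 1 nM [3H]CP-55,940 (CB2), and compound at 10 µM. Incubated 1 h at 30 °C in Tris-HCl pH 7.4 with MgCl2, EDTA and 0.5% BSA. Nonspecific binding defined with 10 µM HU-210. Bound ligand recovered on PEI-treated GF/B filters for scintillation counting; reported as % radioligand displaced.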

Cannabinoid receptor 1 [2] = molecular target: T1, Cannabinoid receptor 1 (Homo sapiens, UniProt P21554); assay: Displacement of [3H]SR-141,716A from human Cannabinoid receptor 1 (CB1 receptor) expressed in CHO cells at 10 uM; format: cell-based; procedure, shortened: as §1
Cannabinoid receptor 1 [3] = molecular target: T1, Cannabinoid receptor 1; assay: biochemical; format: cell-based, CHO
Cannabinoid receptor 1 [4] = molecular target: T1, Cannabinoid receptor 1; conditions: CHO, at 10 µM
Cannabinoid receptor 1 [5] = molecular target: T1, Cannabinoid receptor 1; conditions: CHO, 10 uM
Cannabinoid receptor 1 [6] = molecular target: T1, Cannabinoid receptor 1; assay: Inhibition of [3H]SR-141,716A binding to human CB1 receptor expressed in CHO cells; format: cell-based
Procedure, shortened: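 Competition curves on hCB1-CHO membranes (40 µg) with 1 nM [3H]SR141716A and varying compound concentrations, up to 10^-5 M. Incubated 1 h at 30 °C, pH 7.4, 0.5% BSA; final DMSO below 0.1%. Nonspecific binding defined with 10 µM HU-210; filtration, then counting. Ki derived from IC50 by nonlinear fitting and Cheng-Prusoff (Kd 1.13 nM). Mean ± SEM of at least four experiments, each in duplicate.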

Sequence of Cannabinoid receptor 2 (Homo sapiens) (P34972 whole entry): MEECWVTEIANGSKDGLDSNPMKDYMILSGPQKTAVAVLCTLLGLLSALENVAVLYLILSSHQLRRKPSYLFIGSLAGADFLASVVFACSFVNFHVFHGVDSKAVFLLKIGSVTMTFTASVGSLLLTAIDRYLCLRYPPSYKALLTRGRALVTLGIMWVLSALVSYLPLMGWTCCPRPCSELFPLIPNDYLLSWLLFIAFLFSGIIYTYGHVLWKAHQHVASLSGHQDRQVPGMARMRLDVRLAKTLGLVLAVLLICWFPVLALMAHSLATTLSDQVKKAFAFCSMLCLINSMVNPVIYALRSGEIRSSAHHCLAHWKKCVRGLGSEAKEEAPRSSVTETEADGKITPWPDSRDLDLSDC
T1 sequence (P21554 whole entry): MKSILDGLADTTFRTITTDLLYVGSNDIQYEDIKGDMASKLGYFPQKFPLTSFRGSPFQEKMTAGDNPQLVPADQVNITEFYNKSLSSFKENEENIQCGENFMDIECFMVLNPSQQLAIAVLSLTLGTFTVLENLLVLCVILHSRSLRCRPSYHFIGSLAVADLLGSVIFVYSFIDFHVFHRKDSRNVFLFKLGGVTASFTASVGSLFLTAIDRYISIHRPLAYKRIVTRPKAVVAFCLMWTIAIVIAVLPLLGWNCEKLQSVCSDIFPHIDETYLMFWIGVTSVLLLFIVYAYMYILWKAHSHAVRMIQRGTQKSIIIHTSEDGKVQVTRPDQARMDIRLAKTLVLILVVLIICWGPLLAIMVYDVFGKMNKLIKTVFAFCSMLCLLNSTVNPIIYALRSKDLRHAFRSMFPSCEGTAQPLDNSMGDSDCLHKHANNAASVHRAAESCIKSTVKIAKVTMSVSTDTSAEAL

Structure (SMILES)	Displacement [1] [%]	Displacement (Cannabinoid receptor 1 [2]) [%]	Ki (Cannabinoid receptor 1 [3]) [nM]	Decrease (Cannabinoid receptor 1 [4]) [%]	Increase (Cannabinoid receptor 1 [5]) [%]	Ki (Cannabinoid receptor 1 [6]) [nM]
CCN1C(=O)C(c2ccccc2)(c2ccccc2)NC1=S	< 10	40	–	–	–	–
CC(C)CN1C(=O)C(c2ccc(Cl)cc2)(c2ccc(Cl)cc2)NC1=S	< 20	76.1	2090	-74	–	–
O=C1N(CCc2ccccc2)C(=S)NC1(c1ccccc1)c1ccccc1	< 10	29.3	–	–	–	–
C=CCN1C(=O)NC(c2ccc(I)cc2)(c2ccc(I)cc2)C1=O	–	–	–	-74	–	–
CCCCCCC(C)(C)c1cc(O)c2c(c1)OC(C)(C)[C@H]1CC=C(CO)C[C@H]21 [DEXANABINOL]	–	–	18.6	–	130	–
CCN1C(=O)C(c2ccc(Br)cc2)(c2ccc(Br)cc2)NC1=S	< 20	90.9	2190	–	–	–
CC(C)CN1C(=O)C(c2ccc(Br)cc2)(c2ccc(Br)cc2)NC1=S	< 20	76.3	1780	-74	–	–
O=C1N(Cc2ccccc2)C(=S)NC1(c1ccc(Br)cc1)c1ccc(Br)cc1	< 10	76	993	-74	–	–
CCCCCCCN1C(=O)C(c2ccc(Cl)cc2)(c2ccc(Cl)cc2)NC1=S	< 10	67.8	–	–	–	–
CCCCN1C(=O)C(c2ccc(I)cc2)(c2ccc(I)cc2)NC1=S	< 20	77.4	724	-74	–	–
O=C1N(Cc2ccccc2)C(=S)NC1(c1ccccc1)c1ccccc1	< 10	44.7	–	–	–	–
CC(C)CN1C(=O)C(c2ccccc2)(c2ccccc2)NC1=S	< 10	34.6	–	–	–	–
O=C1N(CCCO)C(=S)NC1(c1ccccc1)c1ccccc1	< 10	20.8	–	–	–	–
C=CCN1C(=O)C(c2ccc(Br)cc2)(c2ccc(Br)cc2)NC1=S	< 15	87.2	871	-74	–	–
O=C1NC(c2ccc(Br)cc2)(c2ccc(Br)cc2)C(=O)N1Cc1ccccc1	–	–	–	-74	–	–
O=C1N(CCc2ccccc2)C(=S)NC1(c1ccc(Cl)cc1)c1ccc(Cl)cc1	< 15	79.4	3800	–	–	–
CCCCCCCN1C(=O)C(c2ccc(Br)cc2)(c2ccc(Br)cc2)NC1=S	< 10	34.2	–	–	–	–
CCCCCCCCN1C(=O)C(c2ccc(Cl)cc2)(c2ccc(Cl)cc2)NC1=S	< 10	36.6	–	–	–	–

Structure (SMILES)	Displacement [1] [%]	Displacement (Cannabinoid receptor 1 [2]) [%]	Ki (Cannabinoid receptor 1 [3]) [nM]	Decrease (Cannabinoid receptor 1 [4]) [%]	Increase (Cannabinoid receptor 1 [5]) [%]	Ki (Cannabinoid receptor 1 [6]) [nM]
CCCCCCN1C(=O)C(c2ccccc2)(c2ccccc2)NC1=S	< 10	38.5	–	–	–	–
CCCCN1C(=O)NC(c2ccc(Br)cc2)(c2ccc(Br)cc2)C1=O	–	–	–	-74	–	–
COCCCN1C(=O)C(c2ccccc2)(c2ccccc2)NC1=S	< 15	29.4	–	–	–	–
O=C1N(Cc2ccco2)C(=S)NC1(c1ccccc1)c1ccccc1	< 15	59.2	–	–	–	–
CCCCN1C(=O)C(c2ccccc2)(c2ccccc2)NC1=S	< 10	42.8	–	–	–	–
CCCCCCCN1C(=O)C(c2ccccc2)(c2ccccc2)NC1=S	< 10	28.8	–	–	–	–
C=CCN1C(=O)C(c2ccccc2)(c2ccccc2)NC1=S	< 15	40	–	–	–	–
CCCCCCN1C(=O)C(c2ccc(Br)cc2)(c2ccc(Br)cc2)NC1=S	< 10	45.5	–	–	–	–
O=C1N(Cc2ccccc2)C(=S)NC1(c1ccc(Cl)cc1)c1ccc(Cl)cc1	< 15	74.2	2190	-74	–	–
CCCCCCCCN1C(=O)C(c2ccc(Br)cc2)(c2ccc(Br)cc2)NC1=S	< 10	23.4	–	–	–	–
CCCCN1C(=O)C(c2ccc(Br)cc2)(c2ccc(Br)cc2)NC1=S	< 15	73.8	1410	–	–	–
C=CCN1C(=O)C(c2ccc(I)cc2)(c2ccc(I)cc2)NC1=S	< 20	94.2	589	-74	–	–
CCCCN1C(=O)NC(c2ccc(I)cc2)(c2ccc(I)cc2)C1=O	–	–	1820	-74	–	–
O=C1N(CCc2ccccc2)C(=S)NC1(c1ccc(Br)cc1)c1ccc(Br)cc1	< 10	54.6	–	–	–	> 10000
CCCCCCCCN1C(=O)C(c2ccccc2)(c2ccccc2)NC1=S	< 20	38.8	–	–	–	–
CC(C)N1C(=O)C(c2ccccc2)(c2ccccc2)NC1=S	< 10	42.8	–	–	–	–
CC(C)N1C(=O)C(c2ccc(Br)cc2)(c2ccc(Br)cc2)NC1=S	< 15	91.7	3630	–	–	–
